The source made the active and inactive calls. The calls are words filed in the database; no cut-off is given here.
Legend:
[1] = Effect on un-phosphorylated beta-catenin level in human HuH7 cells after 24 to 48 hrs by Western blot analysis; format: ADME, cell-based; settings: huh-7
Method in brief: (§1)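 Cells were exposed to compound or DMSO control for 24 or 48 h. Lysates were loaded at […] protein per lane and immunoblotted with antibodies diluted 1:100 to 1:500 in 5% BSA-TBS-T. Targets were p-Akt (Ser473), Akt, p-GSK3-α/β (Ser21/9), GSK3-α/β, SAPK/JNK, p-SAPK/JNK (Thr183/Tyr185), PARP, p-β-catenin, β-catenin, cyclin D1, p-ASK1 (S83) and p-ASK1 (S966). Actin served as the loading control.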

[2] = target: T1, Mitogen-activated protein kinase kinase kinase 5 (Homo sapiens) (UniProt Q99683); test: Activation of ASK1 in human HuH7 cells assessed as Ser966 phosphorylation after 24 to 48 hrs by Western blot analysis; format: cell-based; settings: Huh-7; method in brief: as §1
T1 sequence (whole entry): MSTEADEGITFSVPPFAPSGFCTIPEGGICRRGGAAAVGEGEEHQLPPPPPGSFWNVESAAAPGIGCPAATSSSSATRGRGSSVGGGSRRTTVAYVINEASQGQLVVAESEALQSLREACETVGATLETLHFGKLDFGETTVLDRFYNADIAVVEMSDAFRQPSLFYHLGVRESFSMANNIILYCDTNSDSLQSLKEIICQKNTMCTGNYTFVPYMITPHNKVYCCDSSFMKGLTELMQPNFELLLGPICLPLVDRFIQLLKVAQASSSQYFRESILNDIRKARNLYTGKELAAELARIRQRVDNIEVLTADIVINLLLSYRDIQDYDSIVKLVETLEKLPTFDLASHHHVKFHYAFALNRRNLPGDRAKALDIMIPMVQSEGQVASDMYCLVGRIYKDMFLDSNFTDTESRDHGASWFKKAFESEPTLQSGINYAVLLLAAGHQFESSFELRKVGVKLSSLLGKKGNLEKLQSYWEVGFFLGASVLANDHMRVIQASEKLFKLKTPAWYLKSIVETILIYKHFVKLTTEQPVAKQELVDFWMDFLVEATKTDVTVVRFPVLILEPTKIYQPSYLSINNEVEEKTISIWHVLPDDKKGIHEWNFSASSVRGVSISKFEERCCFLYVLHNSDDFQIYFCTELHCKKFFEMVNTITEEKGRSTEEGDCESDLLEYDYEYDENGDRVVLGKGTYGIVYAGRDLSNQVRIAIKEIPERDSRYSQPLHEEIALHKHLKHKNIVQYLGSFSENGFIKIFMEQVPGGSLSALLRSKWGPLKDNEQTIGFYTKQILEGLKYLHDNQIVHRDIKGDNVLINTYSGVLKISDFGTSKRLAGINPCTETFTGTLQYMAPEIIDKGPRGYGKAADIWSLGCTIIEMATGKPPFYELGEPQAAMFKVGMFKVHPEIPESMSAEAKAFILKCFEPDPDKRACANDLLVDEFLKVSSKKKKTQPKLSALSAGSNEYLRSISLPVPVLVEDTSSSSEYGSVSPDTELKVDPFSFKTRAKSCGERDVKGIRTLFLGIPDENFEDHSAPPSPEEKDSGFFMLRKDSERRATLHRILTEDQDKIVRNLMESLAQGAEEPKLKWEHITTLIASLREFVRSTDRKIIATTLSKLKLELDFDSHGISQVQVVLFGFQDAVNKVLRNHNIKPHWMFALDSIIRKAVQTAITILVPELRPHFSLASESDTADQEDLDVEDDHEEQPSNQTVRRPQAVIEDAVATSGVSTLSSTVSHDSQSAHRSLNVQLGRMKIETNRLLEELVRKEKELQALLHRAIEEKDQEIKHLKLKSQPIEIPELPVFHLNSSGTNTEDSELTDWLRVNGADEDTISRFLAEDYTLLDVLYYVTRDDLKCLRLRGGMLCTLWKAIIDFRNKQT

[3] = target: T1, Mitogen-activated protein kinase kinase kinase 5 (Homo sapiens); test: Activation of ASK1 in human HuH7 cells assessed as Ser83 phosphorylation after 24 to 48 hrs by Western blot analysis; format: cell-based; settings: Huh-7; method in brief: as §1
[4] = target: T1, Mitogen-activated protein kinase kinase kinase 5 (Homo sapiens); test: Activation of ASK1 in human Mahlavu cells assessed as SAPK/JNK phosphorylation after 24 to 48 hrs by Western blot analysis; format: cell-based; method in brief: as §1
[5] = target: RAC-alpha serine/threonine-protein kinase (Homo sapiens) (UniProt P31749); test: Inhibition of Akt phosphorylation in human Mahlavu cells after 24 to 48 hrs by Western blot analysis; format: cell-based; method in brief: as §1
Sequence of RAC-alpha serine/threonine-protein kinase (Homo sapiens) (P31749 whole entry): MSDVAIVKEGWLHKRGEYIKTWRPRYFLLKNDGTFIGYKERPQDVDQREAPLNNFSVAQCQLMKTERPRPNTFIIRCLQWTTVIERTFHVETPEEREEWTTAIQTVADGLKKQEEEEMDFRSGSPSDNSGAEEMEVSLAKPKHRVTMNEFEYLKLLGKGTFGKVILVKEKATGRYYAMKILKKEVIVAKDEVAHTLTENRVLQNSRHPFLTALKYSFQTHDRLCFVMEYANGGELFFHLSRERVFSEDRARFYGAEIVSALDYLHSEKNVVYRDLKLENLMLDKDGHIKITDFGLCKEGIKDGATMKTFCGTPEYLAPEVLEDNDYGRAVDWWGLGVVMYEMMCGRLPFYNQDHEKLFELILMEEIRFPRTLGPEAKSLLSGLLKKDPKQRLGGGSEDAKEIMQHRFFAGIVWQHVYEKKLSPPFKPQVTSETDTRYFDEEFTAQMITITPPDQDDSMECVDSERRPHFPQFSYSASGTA

Huh-7 [6] = test: Induction of oxidative stress in human HuH7 cells assessed as ROS accumulation at 10 uM after 48 hrs by flow cytometry analysis; format: functional, cell-based
Method in brief: (§2)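 Huh7 and Mahlavu cells were treated after 24 h with 10 µM compound or DMSO for 48 h. Cells were then trypsinized and processed with a MUSE oxidative stress kit for flow cytometric counting of ROS-positive cells. Cells grown in selenium-deficient serum-free medium served as the positive control.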

Mahlavu [7] = test: Induction of oxidative stress in human Mahlavu cells assessed as ROS accumulation at 10 uM after 48 hrs by flow cytometry analysis; format: functional, cell-based; method in brief: as §2
[8] = target: T1, Mitogen-activated protein kinase kinase kinase 5 (Homo sapiens); test: Activation of ASK1 in human Mahlavu cells assessed as Ser83 phosphorylation after 24 to 48 hrs by Western blot analysis; format: cell-based; method in brief: as §1
[9] = Cytotoxicity against human HuH7 cells assessed as growth inhibition after 72 hrs by sulforhodamine B assay; format: functional, cell-based, Huh-7; settings: Homo sapiens, Huh-7, 72 h; read-out: IC50
Method in brief: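 Cells were grown at 37°C, 5% CO2 in DMEM with 10% FBS. They were seeded at 1000–3000 cells/well, grown 24 h, then exposed to compound at 2.5–40 µM for 72 h. Cells were fixed in 10% TCA for 1 h at 4°C, stained with 0.4% SRB in 1% acetic acid for 10 min, and the dye solubilized in 10 mM Tris. Absorbance was read at 515 nm; runs were in triplicate; IC50 was calculated, with fits of R2 0.8–1 accepted.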

Mahlavu [10] = test: Induction of oxidative stress in human Mahlavu cells assessed as ROS accumulation at 10 uM after 48 hrs by DCFH-DA staining based fluorescence microscopy; format: functional, cell-based
Method in brief: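 Cells in 6-well dishes were treated with 10 µM compound or DMSO for 48 h. They were washed in PBS and stained for 15 min at 37°C in the dark with DCFH-DA solution (1 mM DCFH-DA, 10 mM glucose, 10 mM HEPES in PBS). After three PBS washes, cells were viewed by fluorescence microscopy. Selenium-deficient serum-free medium culture served as the positive control.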

Huh-7 [11] = test: Induction of apoptosis in human HuH7 cells assessed as horseshoe nuclear structure at 10 uM after 48 hrs by Hoechst 33258 staining-based immunofluorescence microscopy; format: functional, cell-based
Method in brief: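 Cells on coverslips were incubated overnight, then treated with 10 µM compound or DMSO for 48 h. They were washed in ice-cold PBS, fixed in cold methanol for 10 min, and stained with 1 µg/mL Hoechst 33258 for 5 min in the dark. Nuclei were examined by fluorescence microscopy with a 40x objective.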

[12] = target: Glycogen synthase kinase-3 beta (Homo sapiens) (UniProt P49841); test: Inhibition of GSK3beta phosphorylation in human Mahlavu cells after 24 to 48 hrs by Western blot analysis; format: cell-based; method in brief: as §1
Sequence of Glycogen synthase kinase-3 beta (Homo sapiens) (P49841 whole entry, looked up): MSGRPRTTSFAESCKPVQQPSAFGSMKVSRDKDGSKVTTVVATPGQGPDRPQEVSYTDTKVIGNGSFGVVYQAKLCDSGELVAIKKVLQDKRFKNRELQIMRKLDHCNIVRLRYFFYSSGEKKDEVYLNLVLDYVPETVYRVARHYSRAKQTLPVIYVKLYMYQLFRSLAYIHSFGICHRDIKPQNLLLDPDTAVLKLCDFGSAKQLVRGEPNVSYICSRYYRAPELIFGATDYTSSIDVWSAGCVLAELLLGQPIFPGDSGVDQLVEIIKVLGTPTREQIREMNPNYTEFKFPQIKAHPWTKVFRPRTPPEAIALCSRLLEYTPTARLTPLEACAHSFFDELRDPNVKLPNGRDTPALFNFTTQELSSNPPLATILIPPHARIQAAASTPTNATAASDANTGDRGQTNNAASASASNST

Row | Compound | Activity [1] | Activity [2] | Activity [3] | Activity [4] | inhibition [5] | Activity (Huh-7 [6]) | Activity (Mahlavu [7]) | Activity [8] | IC50 [9] | Activity (Mahlavu [10]) | Activity (Huh-7 [11]) | inhibition [12]
1 | COc1ccc(C2=Nn3c(nnc3C(C)c3ccc(CC(C)C)cc3)SC2)cc1 (centres undefined) | Non-toxic | Active | Active | Active | Active | Active | Active | Active | 3.7 µM | Active | Active | Active
2 | Cc1ccc(C2=Nn3c(nnc3C(C)c3ccc(CC(C)C)cc3)SC2)cc1 (centres undefined) | Non-toxic | Active | Active | Active | Active | Active | Active | Active | 5 µM | Active | Active | Active

Reference: ChEMBL document CHEMBL3751842, “Novel triazolothiadiazines act as potent anticancer agents in liver cancer cells through Akt and ASK-1 proteins” (Bioorg Med Chem, 2016)
